What was measured:
NCI-H23 = test: Cytotoxicity against human NCI-H23 cells assessed as cell growth at 0.5 uM by SRB assay; type: functional; settings: read-out: Activity
MDA-MB-435 [1] = test: Cytotoxicity against human MDA-MB-435 cells assessed as cell growth at 5 uM by SRB assay; type: functional; settings: read-out: Activity
CCRF-CEM = test: Cytotoxicity against human CCRF-CEM cells assessed as cell growth at 5 uM by SRB assay; type: functional; settings: read-out: Activity
SNB-75 [2] = test: Cytotoxicity against human SNB75 cells assessed as cell growth at 0.005 uM by SRB assay; type: functional; settings: read-out: Activity
NCI-H322M [3] = test: Cytotoxicity against human NCI-H322M cells assessed as cell growth at 0.005 uM by SRB assay; type: functional; settings: read-out: Activity
HOP-62 [4] = test: Cytotoxicity against human HOP62 cells assessed as cell growth at 5 uM by SRB assay; type: functional; settings: read-out: Activity
Outline: (§1)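 Measured in the NCI-60 human tumour cell line panel using five-dose testing. Growth was recorded at each dose for each cell line, and a GI50 was derived for each line.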

DU-145 = test: Cytotoxicity against human DU145 cells assessed as cell growth at 0.05 uM by SRB assay; type: functional; settings: read-out: Activity; outline: as §1
PC-3 = test: Cytotoxicity against human PC3 cells assessed as cell growth at 0.005 uM by SRB assay; type: functional; settings: read-out: Activity
HOP-62 [5] = test: Cytotoxicity against human HOP62 cells assessed as cell growth at 0.5 uM by SRB assay; type: functional; settings: read-out: Activity; outline: as §1
RXF 393 = test: Cytotoxicity against human RXF393 cells by SRB assay; type: functional
Outline: (§2)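 NCI-60 panel screen; 5-dose testing giving GI50 per cell line, plus a single 10 µM one-dose test. Method details not given beyond the NCI screen.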

TK-10 [6] = test: Cytotoxicity against human TK10 cells assessed as cell growth at 0.005 uM by SRB assay; type: functional; settings: read-out: Activity
CAKI-1 = test: Cytotoxicity against human Caki1 cells assessed as cell growth at 5 uM by SRB assay; type: functional; settings: read-out: Activity
A498 = test: Cytotoxicity against human A498 cells assessed as cell growth at 0.05 uM by SRB assay; type: functional; settings: read-out: Activity
NCI-H322M [7] = test: Cytotoxicity against human NCI-H322M cells assessed as cell growth at 50 uM by SRB assay; type: functional; settings: read-out: Activity
TK-10 [8] = test: Cytotoxicity against human TK10 cells by SRB assay; type: functional; outline: as §2
HL-60(TB) [9] = test: Cytotoxicity against human HL-60(TB) cells assessed as cell growth at 0.05 uM by SRB assay; type: functional; settings: read-out: Activity; outline: as §1
MDA-MB-468 [10] = test: Cytotoxicity against human MDA-MB-468 cells assessed as cell growth at 0.5 uM by SRB assay; type: functional; settings: read-out: Activity
MDA-MB-435 [11] = test: Cytotoxicity against human MDA-MB-435 cells by SRB assay; type: functional; outline: as §2
K562 [12] = test: Cytotoxicity against human K562 cells assessed as cell growth inhibition after 72 hrs by MTS assay; type: functional, cell-based; settings: K562, 72 h
COLO 205 = test: Cytotoxicity against human COLO205 cells assessed as cell growth at 50 uM by SRB assay; type: functional; settings: read-out: Activity
T47D = test: Cytotoxicity against human T47D cells assessed as cell growth at 0.05 uM by SRB assay; type: functional; settings: read-out: Activity
SNB-19 [13] = test: Cytotoxicity against human SNB19 cells by SRB assay; type: functional; outline: as §2
HCT-116 = test: Cytotoxicity against human HCT116 cells assessed as cell growth at 0.5 uM by SRB assay; type: functional; settings: read-out: Activity; outline: as §1
RPMI-8226 = test: Cytotoxicity against human RPMI8226 cells assessed as cell growth at 50 uM by SRB assay; type: functional; settings: read-out: Activity
SK-MEL-28 [14] = test: Cytotoxicity against human SK-MEL-28 cells assessed as cell growth at 50 uM by SRB assay; type: functional; settings: read-out: Activity
SF-268 [15] = test: Cytotoxicity against human SF268 cells assessed as cell growth at 0.05 uM by SRB assay; type: functional; settings: read-out: Activity
MOLT-4 = test: Cytotoxicity against human MOLT4 cells assessed as cell growth at 0.5 uM by SRB assay; type: functional; settings: read-out: Activity
SF-539 = test: Cytotoxicity against human SF539 cells assessed as cell growth at 0.005 uM by SRB assay; type: functional; settings: read-out: Activity
HL-60(TB) [16] = test: Cytotoxicity against human HL-60(TB) cells assessed as cell growth at 0.005 uM by SRB assay; type: functional; settings: read-out: Activity; outline: as §1
MDA-MB-468 [17] = test: Cytotoxicity against human MDA-MB-468 cells assessed as cell growth at 50 uM by SRB assay; type: functional; settings: read-out: Activity
OVCAR-8 = test: Cytotoxicity against human OVCAR8 cells assessed as cell growth at 5 uM by SRB assay; type: functional; settings: read-out: Activity
NCI-H522 = test: Cytotoxicity against human NCI-H522 cells assessed as cell growth at 0.05 uM by SRB assay; type: functional; settings: read-out: Activity
[18] = Cytotoxicity against human Hs578T cells assessed as cell growth at 50 uM by SRB assay; type: functional; settings: Hs-578T, read-out: Activity; outline: as §1
SK-MEL-28 [19] = test: Cytotoxicity against human SK-MEL-28 cells assessed as cell growth at 0.005 uM by SRB assay; type: functional; settings: read-out: Activity
UO-31 = test: Cytotoxicity against human UO31 cells assessed as cell growth at 0.5 uM by SRB assay; type: functional; settings: read-out: Activity
NCI-H226 = test: Cytotoxicity against human NCI-H226 cells by SRB assay; type: functional; outline: as §2
SF-268 [20] = test: Cytotoxicity against human SF268 cells by SRB assay; type: functional; outline: as §2
K562 [21] = test: Relative resistance, ratio of IC50 for etoposide-resistant human K/VP.5 cells to IC50 for human K562 cells; type: functional
SNB-75 [22] = test: Cytotoxicity against human SNB75 cells by SRB assay; type: functional; outline: as §2
OVCAR-5 = test: Cytotoxicity against human OVCAR5 cells assessed as cell growth at 0.5 uM by SRB assay; type: functional; settings: read-out: Activity
SNB-19 [23] = test: Cytotoxicity against human SNB19 cells assessed as cell growth at 50 uM by SRB assay; type: functional; settings: read-out: Activity
SNB-75 [24] = test: Cytotoxicity against human SNB75 cells assessed as cell growth at 5 uM by SRB assay; type: functional; settings: read-out: Activity
[25] = read-out: LC50 (the source's name)
[26] = read-out: pLC50 (the source's name) (converted)

SMILES: COc1cc([C@@H]2c3cc4c(cc3[C@@H](NC(=O)CN3CCN(CCCCCCN5CCN(CC(=O)N[C@@H]6c7cc8c(cc7[C@@H](c7cc(OC)c(O)c(OC)c7)[C@H]7C(=O)OC[C@@H]76)OCO8)CC5)CC3)[C@H]3COC(=O)[C@H]23)OCO4)cc(OC)c1O
- growth at 0.5 µM (NCI-H23): 95%
- growth at 5 µM (MDA-MB-435 [1]): 57%
- growth at 5 µM (CCRF-CEM): 7%
- growth at 0.005 µM (SNB-75 [2]): 75%
- growth at 0.005 µM (NCI-H322M [3]): 98%
- growth at 5 µM (HOP-62 [4]): 42%
- growth at 0.05 µM (DU-145): 103%
- growth at 0.005 µM (PC-3): 93%
- growth at 0.5 µM (HOP-62 [5]): 98%
- GI50 (RXF 393; read-out: GI50): 9.33 µM
- CC50 (RXF 393; [25]): > 50 µM
- TGI (RXF 393; read-out: TGI): > 50 µM
- GI50 (RXF 393; read-out: pGI50 (converted)): 9.33 µM
- CC50 (RXF 393; [26]): > 50.1 µM
- TGI (RXF 393; read-out: pTGI (converted)): > 50.1 µM
- growth at 0.005 µM (TK-10 [6]): 101%
- growth at 5 µM (CAKI-1): 80%
- growth at 0.05 µM (A498): 96%
- growth at 50 µM (NCI-H322M [7]): 37%
- GI50 (TK-10 [8]; read-out: GI50): > 50 µM
- CC50 (TK-10 [8]; [25]): > 50 µM
- TGI (TK-10 [8]; read-out: TGI): > 50 µM
- GI50 (TK-10 [8]; read-out: pGI50 (converted)): > 50.1 µM
- CC50 (TK-10 [8]; [26]): > 50.1 µM
- TGI (TK-10 [8]; read-out: pTGI (converted)): > 50.1 µM
- growth at 0.05 µM (HL-60(TB) [9]): 114%
- growth at 0.5 µM (MDA-MB-468 [10]): 83%
- GI50 (MDA-MB-435 [11]; read-out: GI50): 7.52 µM
- CC50 (MDA-MB-435 [11]; [25]): > 50 µM
- TGI (MDA-MB-435 [11]; read-out: TGI): > 50 µM
- GI50 (MDA-MB-435 [11]; read-out: pGI50 (converted)): 7.59 µM
- CC50 (MDA-MB-435 [11]; [26]): > 50.1 µM
- TGI (MDA-MB-435 [11]; read-out: pTGI (converted)): > 50.1 µM
- IC50 (K562 [12]): 0.041 µM
- growth at 50 µM (COLO 205): -3%
- growth at 0.05 µM (T47D): 90%
- GI50 (SNB-19 [13]; read-out: GI50): 1.03 µM
- CC50 (SNB-19 [13]; [25]): > 50 µM
- TGI (SNB-19 [13]; read-out: TGI): > 50 µM
- GI50 (SNB-19 [13]; read-out: pGI50 (converted)): 1.02 µM
- CC50 (SNB-19 [13]; [26]): > 50.1 µM
- TGI (SNB-19 [13]; read-out: pTGI (converted)): > 50.1 µM
- growth at 0.5 µM (HCT-116): 60%
- growth at 50 µM (RPMI-8226): -13%
- growth at 50 µM (SK-MEL-28 [14]): 3%
- growth at 0.05 µM (SF-268 [15]): 100%
- growth at 0.5 µM (MOLT-4): 23%
- growth at 0.005 µM (SF-539): 94%
- growth at 0.005 µM (HL-60(TB) [16]): 120%
- growth at 50 µM (MDA-MB-468 [17]): -33%
- growth at 5 µM (OVCAR-8): 92%
- growth at 0.05 µM (NCI-H522): 99%
- growth at 50 µM [18]: 9%
- growth at 0.005 µM (SK-MEL-28 [19]): 100%
- growth at 0.5 µM (UO-31): 92%
- GI50 (NCI-H226; read-out: GI50): 5.42 µM
- CC50 (NCI-H226; [25]): > 50 µM
- TGI (NCI-H226; read-out: TGI): 46.8 µM
- GI50 (NCI-H226; read-out: pGI50 (converted)): 5.37 µM
- CC50 (NCI-H226; [26]): > 50.1 µM
- TGI (NCI-H226; read-out: pTGI (converted)): 46.8 µM
- GI50 (SF-268 [20]; read-out: GI50): 1.38 µM
- CC50 (SF-268 [20]; [25]): > 50 µM
- TGI (SF-268 [20]; read-out: TGI): > 50 µM
- GI50 (SF-268 [20]; read-out: pGI50 (converted)): 1.38 µM
- CC50 (SF-268 [20]; [26]): > 50.1 µM
- TGI (SF-268 [20]; read-out: pTGI (converted)): > 50.1 µM
- Ratio IC50 (K562 [21]): 21.5
- GI50 (SNB-75 [22]; read-out: GI50): 0.957 µM
- CC50 (SNB-75 [22]; [25]): > 50 µM
- TGI (SNB-75 [22]; read-out: TGI): 12.8 µM
- GI50 (SNB-75 [22]; read-out: pGI50 (converted)): 0.955 µM
- CC50 (SNB-75 [22]; [26]): > 50.1 µM
- TGI (SNB-75 [22]; read-out: pTGI (converted)): 12.9 µM
- growth at 0.5 µM (OVCAR-5): 86%
- growth at 50 µM (SNB-19 [23]): 11%
- growth at 5 µM (SNB-75 [24]): 22%

Source: ChEMBL document CHEMBL3588757, “Structure-based design, synthesis and biological testing of piperazine-linked bis-epipodophyllotoxin etoposide analogs” (Bioorg Med Chem, 2015)
